Source: ChEMBL document CHEMBL4842325, “Lanosterol 14α-demethylase (CYP51)/histone deacetylase (HDAC) dual inhibitors for treatment of Candida tropicalis and Cryptococcus neoformans infections” (Eur J Med Chem, 2021)
In brackets after ≈: the same amount, converted by molar mass. Activity calls are given as the source filed them. No cut-off for these calls is given here.

What was measured:
Cryptococcus neoformans [1] = assay: microbe, parasite or virus in culture; type: functional; details: H99, time 72 hrs
Candida albicans = assay: microbe, parasite or virus in culture; type: functional; details: 0304103
Candida tropicalis [2] = assay: Inhibition of biofilm formation in Candida tropicalis 5008 at 64 ug/ml incubated for 24 hrs by XTT reduction assay; type: functional
Outline: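 C. tropicalis 5008 or C. neoformans H99 from exponential YEPD culture diluted in RPMI 1640 to 1 × 10⁶ CFU/mL. Adhesion at 37 °C for 1.5 h. Results given as percent inhibition versus untreated wells. Three independent experiments, mean ± SD, t-test.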

Cryptococcus neoformans [3] = assay: Downregulation of CAP60 gene expression in Cryptococcus neoformans H99 at 2 ug/ml measured after 24 hrs by qRT-PCR analysis; type: functional; details: dose 2.0 µg/ml
Outline: (§1)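 Exponentially growing C. neoformans H99 inoculated into 50 mL YPD with compound and incubated 35 °C for 24 h. Cells ground in liquid nitrogen before total RNA isolation, then reverse transcription and real-time RT-qPCR. Means ± SD of three independent assays.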

Candida tropicalis [4] = assay: Inhibition of CYP51 in Candida tropicalis 5008 assessed as ergosterol level at 4 ug/ml by GC-MS analysis (reference value: 84.91%); design: scale not given: the % may be the effect or the level left; details: dose 4.0 µg/ml
Candida tropicalis [5] = assay: Inhibition of CYP51 in Candida tropicalis 5008 assessed as unknown sterol level at 4 ug/ml by GC-MS analysis (reference value: 6.48%); design: scale not given: the % may be the effect or the level left; details: dose 4.0 µg/ml
Candida tropicalis [6] = assay: Inhibition of CYP51 in Candida tropicalis 5008 assessed as obtusifoliol level at 4 ug/ml by GC-MS analysis; design: scale not given: the % may be the effect or the level left; details: dose 4.0 µg/ml
Candida tropicalis [7] = assay: Inhibition of CYP51 in Candida tropicalis 5008 assessed as eburicol level at 4 ug/ml by GC-MS analysis; design: scale not given: the % may be the effect or the level left; details: dose 4.0 µg/ml
Candida tropicalis [8] = assay: Downregulation of ERG11 mRNA expression in Candida tropicalis 5008 at 4 ug/ml measured after 24 hrs by qRT-PCR analysis; type: functional; details: dose 4.0 µg/ml
Outline: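 Exponential-phase C. tropicalis 5008 inoculated into 10 mL YPD with compound at several concentrations, DMSO as blank control. Incubated 35 °C for 24 h. Total RNA isolated on columns and reverse-transcribed. Real-time RT-PCR with ACT1 as internal control. Mean of 3 independent assays ± SD.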

[9] = Inhibition of HDAC in Candida tropicalis 5008 using Boc-Lys(Ac)-AMC as substrate preincubated with protoplast for 12 hrs followed by incubation with substrate for 6 hrs by fluorimetric assay
Outline: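 Whole-cell assay on C. tropicalis 5008, 100 mg wet weight of exponential-phase cells. Cell wall removed with snailase to give protoplasts, which were dispersed in PBS. Protoplasts incubated with compound at 35 °C for 12 h. Boc-Lys(Ac)-AMC then added to a final 30 µM and incubated 37 °C for 6 h. Stop solution added, 37 °C for 2 h. Fluorescence read at Ex 360/Em 460 nm and converted to HDAC inhibition rate.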

[10] = Inhibition of HDAC in Cryptococcus neoformans H99 using Boc-Lys(Ac)-AMC as substrate preincubated with protoplast for 12 hrs followed by incubation with substrate for 6 hrs by fluorimetric assay
Candida tropicalis [11] = assay: Antifungal activity against Candida tropicalis 5008 infected in ICR mouse model assessed as reduction in fungal burden in kidney at 20 mg/kg, po administered once a day for 5 days; type: functional; details: time 5 day
Outline: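 ICR mice given cyclophosphamide 100 mg/kg ip 24 h before infection, then infected iv with 1 × 10⁵ CFU C. tropicalis 5008 on day 0. Treatment started 24 h post infection: oral dosing once daily for 5 consecutive days, with saline and fluconazole control groups. Mice euthanized day 6. Kidney homogenates plated on SDA at 35 °C for 48 h and colonies counted for fungal burden. ANOVA between groups.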

Cryptococcus neoformans [12] = assay: Downregulation of CAP64 gene expression in Cryptococcus neoformans H99 at 2 ug/ml measured after 24 hrs by qRT-PCR analysis; type: functional; details: dose 2.0 µg/ml
Outline: as §1

Candida tropicalis [13] = assay: Antifungal activity against fluconazole-resistant Candida tropicalis 5008 assessed as inhibition of cell proliferation at 32 ug/ml measured for 48 hrs by time growth curve assay; type: functional, organism-based; details: dose 32.0 µg/ml
Outline: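 Exponential-phase cells from YEPD resuspended in 3 mL fresh RPMI 1640 at 1 × 10⁵ cells/mL (C. tropicalis 5008) or 1 × 10⁶ cells/mL (C. neoformans H99). Compound at several concentrations; cultures shaken at 240 rpm, 30 °C. Growth read as OD₆₃₀ at 0, 6, 12, 24, 36 and 48 h. Done in triplicate.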

In the case of `O=C(CCCCCCCOc1ccc(CN2CCN(CC(O)(Cn3cncn3)c3ccc(F)cc3F)CC2)cc1)NO` (centres undefined), the MIC80 (Cryptococcus neoformans [1]) is reported as 0.5 µg/mL (≈ 0.852 µM), the MIC80 (Candida albicans) is reported as 8 µg/mL (≈ 13.6 µM) and the inhibition at 64 µg/mL (Candida tropicalis [2]) is reported as 100%. For the same molecule, the inhibition (Cryptococcus neoformans [3]) was “Active”, the Activity (Candida tropicalis [4]) was 1.51% and the Activity (Candida tropicalis [5]) was 1.31%. For the same molecule, the Activity (Candida tropicalis [6]) was 16%, the Activity (Candida tropicalis [7]) was 69.3% and the inhibition (Candida tropicalis [8]) was “Active”. The IC50 [9] was 2.38 µM, the IC50 [10] was 12.6 µM and the “log(activity)” value (Candida tropicalis [11]) was 0.7. For the same molecule, the inhibition (Cryptococcus neoformans [12]) was “inactive” and the Activity (Candida tropicalis [13]) was “Active”.
